Activity calls are given as the source filed them. No cut-off for these calls is given here.
Assays:
MCF7 [1] = assay: Cytotoxicity against human MCF7 cells after 72 hrs by MTT assay; type: functional, cell-based; conditions: MCF7, 24 h, in the assay text read “after 24 hrs” for “after 72 hrs”
Outline: (§1)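 MTT viability assay on HeLa, HL-60, MCF-7, MKN45 and LS174 cells. MTT (500 μg/mL) was added for 4 h at 37 °C and formazan dissolved in DMSO; A570 was read. IC50 came from linear regression; experiments were done in triplicate.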

HeLa [2] = assay: Cytotoxicity against human HeLa cells after 24 hrs by MTT assay
[3] = Cytotoxicity against human LS 174T cells after 24 hrs by MTT assay; conditions: LS174T
MKN-45 = assay: Cytotoxicity against human MKN45 cells after 24 hrs by MTT assay; conditions: MKN-45, 24 h
HL-60 = assay: Cytotoxicity against human HL60 cells after 72 hrs by MTT assay; type: functional, cell-based; conditions: HL-60, 24 h, in the assay text read “after 24 hrs” for “after 72 hrs”; outline: as §1
HeLa [4] = assay: Induction of apoptosis in human HeLa cells assessed as damaged cells at IC50 concentration after 24 hrs using annexin V/propidium iodide staining by flow cytometry; type: functional
Outline: (§2)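 HeLa cells, seeded at 1 × 10^6 per well, were treated for 24 h at a fixed concentration set per compound. Cells were washed in cold PBS and resuspended in binding buffer. Staining was annexin V-FITC at 4 °C in the dark for 15 min, then PI for 5 min. Quadrants were read by flow cytometry: live, early apoptotic, late apoptotic, damaged. Run three times.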

HeLa [5] = assay: Induction of apoptosis in human HeLa cells assessed as late apoptotic cells at IC50 concentration after 24 hrs using annexin V/propidium iodide staining by flow cytometry; type: functional; outline: as §2
HeLa [6] = assay: Induction of lysosomal membrane permeabilization in human HeLa cells assessed as acridine orange red fluorescence at 4 uM after 24 hrs by flow cytometry; type: functional
Outline: (§3)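 Each compound was tested at three concentrations on HeLa cells for 24 h. Adherent and floating cells were pooled and stained with 20 μg/mL acridine orange for 2 min at room temperature. Lysosomal rupture was scored by flow cytometry as percentage of cells with AO red fluorescence.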

HeLa [7] = assay: Induction of apoptosis in human HeLa cells assessed as viable cells at IC50 concentration after 24 hrs using annexin V/propidium iodide staining by flow cytometry; type: functional; outline: as §2
[8] = target: DNA topoisomerase 2-alpha (Homo sapiens) (UniProt P11388); assay: Inhibition of DNA topoisomerase 2-mediated kDNA decatenation at 100 uM
Outline: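 Cell-free topo II decatenation: 0.2 μg kDNA was incubated with HeLa-cell topo II extract and compound at 100 μM. The cleavage buffer contained 50 mM Tris-HCl pH 8.0, 120 mM KCl, 10 mM MgCl2, 1 mM ATP and 0.5 mM DTT. Reactions ran 15 min at 37 °C and were stopped with SDS. Products were resolved on 1% agarose and stained with ethidium bromide.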

Calf thymus DNA [9] = assay: Binding affinity to calf thymus DNA assessed as circular dichroism by CD spectroscopy; type: nucleic-acid assay; conditions: Bos taurus
Outline: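 CT DNA (100 μM) with drug (20 μM) in 20 mM Tris-HCl pH 7.4. DNA concentration set by UV absorbance, A260/A280 above 1.8. CD spectrum recorded 200-400 nm in a 1 cm cell after shaking, thermal equilibration and buffer subtraction. Analysed over 230-300 nm.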

Nucleic Acid = assay: Induction of conformational changes in Escherichia coli pBR322 DNA assessed as DNA relaxation at 100 uM after 2 hrs by gel electrophoresis; type: nucleic-acid assay
Outline: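 pBR322 plasmid (200 ng) was incubated with compound at 100 μM in Tris-HCl pH 7.4 for 2 h at 37 °C. Samples ran on 1% agarose and were stained with ethidium bromide; supercoiled versus relaxed forms were judged from gel migration.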

HeLa [10] = assay: Induction of lysosomal membrane permeabilization in human HeLa cells assessed as acridine orange red fluorescence at 2 uM after 24 hrs by flow cytometry; type: functional; outline: as §3
HeLa [11] = assay: Induction of cytochrome c release into cytosol in human HeLa cells at IC50 concentration after 24 hrs by FITC/Hoechst soluble immunocytochemical staining; type: functional, cell-based
Outline: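 HeLa cells were treated 24 h at compound-specific concentrations, then fixed in 10% formaldehyde, permeabilized in 90% methanol and blocked with milk. Staining was rabbit anti-cytochrome c (1:500) then FITC goat anti-rabbit IgG (1:100), 1 h each at room temperature, with 2 μg/mL Hoechst 33258 as counterstain. Cytosolic green signal was imaged by confocal microscopy.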

HeLa [12] = assay: Induction of lysosomal membrane permeabilization in human HeLa cells assessed as acridine orange red fluorescence at 6 uM after 24 hrs by flow cytometry; type: functional; outline: as §3
Calf thymus DNA [13] = assay: Binding affinity to calf thymus DNA by fluorescent spectra analysis; type: nucleic-acid assay; conditions: Bos taurus
Outline: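 Compounds at 10, 20, 30 and 50 μM in 20 mM Tris-HCl pH 7.4, with or without 100 μM CT DNA (no-DNA samples as control). Incubated 1 day in the dark at 25 °C. Fluorescence wavelength and intensity read at 25 °C. Scatchard binding constant calculated.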

HeLa [14] = assay: Induction of apoptosis in human HeLa cells assessed as early apoptotic cells at IC50 concentration after 24 hrs using annexin V/propidium iodide staining by flow cytometry; type: functional; outline: as §2
HeLa [15] = assay: Induction of lysosomal membrane permeabilization in human HeLa cells assessed as acridine orange red fluorescence at 10 uM after 24 hrs by flow cytometry; type: functional; outline: as §3
HeLa [16] = assay: Induction of lysosomal membrane permeabilization in human HeLa cells assessed as acridine orange red fluorescence at 15 uM after 24 hrs by flow cytometry; type: functional; outline: as §3
HeLa [17] = assay: Induction of lysosomal membrane permeabilization in human HeLa cells assessed as acridine orange red fluorescence at 5 uM after 24 hrs by flow cytometry; type: functional; outline: as §3
HeLa [18] = assay: Induction of lysosomal membrane permeabilization in human HeLa cells assessed as acridine orange red fluorescence at 7 uM after 24 hrs by flow cytometry; type: functional; outline: as §3
HeLa [19] = assay: Induction of lysosomal membrane permeabilization in human HeLa cells assessed as acridine orange red fluorescence at 8 uM after 24 hrs by flow cytometry; type: functional; outline: as §3
MCF7 [20] = assay: Cytotoxicity against human MCF7 cells after 24 hrs by MTT assay; conditions: MCF7, 24 h
HeLa [21] = assay: Induction of lysosomal membrane permeabilization in human HeLa cells assessed as acridine orange red fluorescence at 11 uM after 24 hrs by flow cytometry; type: functional; outline: as §3
HeLa [22] = assay: Induction of lysosomal membrane permeabilization in human HeLa cells assessed as acridine orange red fluorescence at 1 uM after 24 hrs by flow cytometry; type: functional; outline: as §3
HeLa [23] = assay: Induction of lysosomal membrane permeabilization in human HeLa cells assessed as acridine orange red fluorescence at 3 uM after 24 hrs by flow cytometry; type: functional; outline: as §3
HeLa [24] = assay: Induction of lysosomal membrane permeabilization in human HeLa cells assessed as acridine orange red fluorescence at 17 uM after 24 hrs by flow cytometry; type: functional; outline: as §3
HeLa [25] = assay: Induction of lysosomal membrane permeabilization in human HeLa cells assessed as acridine orange red fluorescence at 14 uM after 24 hrs by flow cytometry; type: functional; outline: as §3
HeLa [26] = assay: Induction of lysosomal membrane permeabilization in human HeLa cells assessed as acridine orange red fluorescence at 20 uM after 24 hrs by flow cytometry; type: functional; outline: as §3
[27] = in the assay text read “late apoptotic cells” for “damaged cells”

DNA topoisomerase 2-alpha (Homo sapiens), sequence (P11388 whole entry): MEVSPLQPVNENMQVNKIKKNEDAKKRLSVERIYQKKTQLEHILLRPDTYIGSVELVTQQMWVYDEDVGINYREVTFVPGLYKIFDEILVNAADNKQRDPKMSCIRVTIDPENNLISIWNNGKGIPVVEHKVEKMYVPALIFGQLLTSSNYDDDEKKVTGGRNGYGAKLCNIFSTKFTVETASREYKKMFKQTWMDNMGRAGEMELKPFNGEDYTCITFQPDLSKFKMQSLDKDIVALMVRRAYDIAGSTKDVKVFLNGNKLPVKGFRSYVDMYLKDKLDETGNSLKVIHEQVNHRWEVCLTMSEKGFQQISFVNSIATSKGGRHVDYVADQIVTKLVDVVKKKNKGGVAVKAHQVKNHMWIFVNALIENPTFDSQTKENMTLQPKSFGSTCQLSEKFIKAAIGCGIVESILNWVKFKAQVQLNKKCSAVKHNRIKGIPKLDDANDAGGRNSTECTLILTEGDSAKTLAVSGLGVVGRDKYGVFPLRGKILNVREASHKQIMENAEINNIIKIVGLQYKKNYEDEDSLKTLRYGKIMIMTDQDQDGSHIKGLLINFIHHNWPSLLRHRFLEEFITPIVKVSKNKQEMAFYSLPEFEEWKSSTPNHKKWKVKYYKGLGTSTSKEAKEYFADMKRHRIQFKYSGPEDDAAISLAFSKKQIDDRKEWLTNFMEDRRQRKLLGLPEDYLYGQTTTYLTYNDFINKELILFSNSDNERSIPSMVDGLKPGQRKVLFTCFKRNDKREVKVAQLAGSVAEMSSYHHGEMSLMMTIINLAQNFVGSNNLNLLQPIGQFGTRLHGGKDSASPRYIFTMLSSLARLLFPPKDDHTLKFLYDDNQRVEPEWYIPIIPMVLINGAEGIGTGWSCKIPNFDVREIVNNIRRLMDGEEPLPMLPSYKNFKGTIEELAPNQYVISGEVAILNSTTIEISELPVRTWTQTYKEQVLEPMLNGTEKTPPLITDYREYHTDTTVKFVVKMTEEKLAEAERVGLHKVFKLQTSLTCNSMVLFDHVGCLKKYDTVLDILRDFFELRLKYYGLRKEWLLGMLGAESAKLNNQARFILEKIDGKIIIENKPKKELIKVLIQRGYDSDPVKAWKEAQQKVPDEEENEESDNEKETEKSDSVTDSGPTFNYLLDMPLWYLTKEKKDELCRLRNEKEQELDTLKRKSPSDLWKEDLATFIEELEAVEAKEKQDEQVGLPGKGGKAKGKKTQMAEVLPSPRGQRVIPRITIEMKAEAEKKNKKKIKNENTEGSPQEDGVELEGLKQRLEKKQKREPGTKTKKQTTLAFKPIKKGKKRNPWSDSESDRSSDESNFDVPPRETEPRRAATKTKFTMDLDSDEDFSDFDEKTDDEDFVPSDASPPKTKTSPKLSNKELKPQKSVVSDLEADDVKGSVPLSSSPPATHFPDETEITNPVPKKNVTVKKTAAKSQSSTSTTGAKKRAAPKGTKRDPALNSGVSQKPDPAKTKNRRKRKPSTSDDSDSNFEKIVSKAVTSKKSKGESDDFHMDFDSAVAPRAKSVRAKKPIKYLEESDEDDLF

Row | SMILES | Activity [8] | Activity (Calf thymus DNA [9]) | Activity (Nucleic Acid) | IC50 (MCF7 [1]) | IC50 (HeLa [2]) | IC50 [3] | IC50 (MKN-45) | IC50 (HL-60) | Activity (HeLa [4]; [27]) | Activity (HeLa [6]) | Activity (HeLa [11]) | Activity (HeLa [14]) | further results
1 | CCCCCCCCCCCCN1C(=O)c2cccc3c(NCCN(C)C)ccc(c23)C1=O | – | – | – | 3.57 µM | 9.13 µM | 12.8 µM | 9.03 µM | 5.32 µM | – | – | – | – | –
2 | CN(C)CCN1C(=O)c2cccc3cc(N)cc(c23)C1=O [AMONAFIDE] | Active | – | – | – | 10.7 µM | 20.3 µM | > 50 µM | – | – | – | – | – | Kb (Calf thymus DNA [13]): 14300 M⁻¹; Activity (HeLa [15]): 10%; Activity (HeLa [16]): 77.27%; Activity (HeLa [17]): 112%
3 | CCCCCCCCN1C(=O)c2cccc3c(NCCN4CCN(C)CC4)ccc(c23)C1=O | Active | inactive | inactive | 8.35 µM | 7.9 µM | 17.9 µM | 17.4 µM | 12 µM | 53.82% | 93.04% | Active | – | Activity (HeLa [15]): 89.89%; Activity (HeLa [18]): 88.55%
4 | CCCCCCCCCCCCN1C(=O)c2cccc3c(NCCN4CCN(C)CC4)ccc(c23)C1=O | Active | inactive | inactive | 2.79 µM | 5.45 µM | 12.7 µM | 9.28 µM | 7.05 µM | 12.75% | 95.81% | Active | 86.98% | Activity (HeLa [10]): 97.39%; Activity (HeLa [12]): 92.83%
5 | CCCCCCCCNc1ccc2c3c(cccc13)C(=O)N(CCCN1CCN(C)CC1)C2=O | Active | inactive | inactive | – | 8.1 µM | 18.4 µM | 22.2 µM | 5.7 µM | – | – | Active | – | Activity (HeLa [4]): 96.66%; Activity (HeLa [5]): 96.7%; Activity (HeLa [7]): 3.28%; Activity (HeLa [19]): 91.86%; IC50 (MCF7 [20]): 5.72 µM; Activity (HeLa [21]): 83.18%; Activity (HeLa [17]): 89.48%
6 | COc1cccc2c1C(=O)c1c(O)c3c(c(O)c1C2=O)C[C@@](O)(C(=O)CO)C[C@@H]3O[C@H]1C[C@H](N)[C@H](O)[C@H](C)O1 | Active | – | Active | – | – | – | – | – | – | – | – | – | –
7 | CCCCCCCCCCCCN1C(=O)c2cccc3c(NCCCCCCCC)ccc(c23)C1=O | – | – | – | > 50 µM | 46.4 µM | > 50 µM | > 50 µM | > 50 µM | – | – | – | – | –
8 | CCCCCCCCCCCCNc1ccc2c3c(cccc13)C(=O)N(CCCN1CCN(C)CC1)C2=O | Active | inactive | inactive | 2.48 µM | 2.89 µM | 7.43 µM | 8.43 µM | 2.98 µM | 14.96% | – | Active | 84.84% | Activity (HeLa [22]): 96.01%; Activity (HeLa [23]): 95.2%; Activity (HeLa [17]): 59.82%
9 | CCCCCCCCNc1ccc2c3c(cccc13)C(=O)N(CCCN(C)C)C2=O | – | – | – | 5.15 µM | 8.52 µM | 5.87 µM | 17.6 µM | 5.53 µM | – | – | – | – | –
10 | CNc1ccc2c3c(cccc13)C(=O)N(CCCN(C)C)C2=O | – | – | – | 9.66 µM | 23.4 µM | 31.5 µM | > 50 µM | 21.6 µM | – | – | – | – | –

Second part, led by results:

Row | Activity [8] | Activity (Calf thymus DNA [9]) | Activity (Nucleic Acid) | SMILES | IC50 (MCF7 [1]) | IC50 (HeLa [2]) | IC50 [3] | IC50 (MKN-45) | IC50 (HL-60) | Activity (HeLa [4]; [27]) | Activity (HeLa [6]) | Activity (HeLa [11]) | Activity (HeLa [14]) | further results
11 | Active | inactive | inactive | CCCCCCCCCCCCNc1ccc2c3c(cccc13)C(=O)N(CCCNCCN(C)C)C2=O | 2.56 µM | 4.71 µM | 9.43 µM | 15.5 µM | 4.04 µM | 98.89% | 82.37% | Active | – | Activity (HeLa [5]): 98.89%; Activity (HeLa [7]): 1.05%; Activity (HeLa [10]): 85.49%; Activity (HeLa [12]): 44.64%
12 | Active | inactive | inactive | CCCCCCCCN1C(=O)c2cccc3c(NCCNCCN(C)C)ccc(c23)C1=O | 3.76 µM | 4.5 µM | 9.27 µM | 9.28 µM | 5.13 µM | 9.82% | 90.98% | Active | 90.07% | Activity (Calf thymus DNA [13]): inactive; Activity (HeLa [10]): 92.29%; Activity (HeLa [12]): 85.74%
13 | Active | inactive | inactive | CCCCCCCCNc1ccc2c3c(cccc13)C(=O)N(CCCNCCN(C)C)C2=O | 2.41 µM | 4.06 µM | 9.16 µM | 14.8 µM | 2.67 µM | – | 84.5% | Active | 74.25% | Activity (HeLa [7]): 25.7%; Activity (HeLa [10]): 83.13%; Activity (HeLa [12]): 32.89%
14 | Active | inactive | inactive | CCCCCCCCCCCCN1C(=O)c2cccc3c(NCCNCCN(C)C)ccc(c23)C1=O | 4.52 µM | 16.8 µM | 18.6 µM | 11.8 µM | 6.63 µM | 20.72% | – | Active | 79.21% | Activity (HeLa [24]): 93.5%; Activity (HeLa [25]): 94.85%; Activity (HeLa [26]): 88.49%

Source: ChEMBL document CHEMBL1157617, “A new class of naphthalimide-based antitumor agents that inhibit topoisomerase II and induce lysosomal membrane permeabilization and apoptosis” (J Med Chem, 2010)
